# ABHD5-PLIN5 inh: blocks binding of human ABHD5 to perilipin-5; Q00G26+Q8WTS1; Split G. princeps luciferase complementation, luminescence, 4 h; inhibition, % at 4 µM; actives 0.78% (n = 360,000); AID 602281;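 active = inhibition above the mean inhibition across every tested compound plus 3 SD, cut at about 22% in these data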
# MC4R antag cAMP: human MC4R antagonism in cAMP assay; P32245; MC4R-expressing cells, MTII-stimulated cAMP, LANCE TR-FRET; inhibition, % at 6.5 µM; actives 0.48% (n = 360,000); AID 540295;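 active = inhibition above its plate's cutoff, the mean of tested wells on that plate plus 3 SD, cut at about 29% in these data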
# Target sequence (P32245 whole entry, looked up): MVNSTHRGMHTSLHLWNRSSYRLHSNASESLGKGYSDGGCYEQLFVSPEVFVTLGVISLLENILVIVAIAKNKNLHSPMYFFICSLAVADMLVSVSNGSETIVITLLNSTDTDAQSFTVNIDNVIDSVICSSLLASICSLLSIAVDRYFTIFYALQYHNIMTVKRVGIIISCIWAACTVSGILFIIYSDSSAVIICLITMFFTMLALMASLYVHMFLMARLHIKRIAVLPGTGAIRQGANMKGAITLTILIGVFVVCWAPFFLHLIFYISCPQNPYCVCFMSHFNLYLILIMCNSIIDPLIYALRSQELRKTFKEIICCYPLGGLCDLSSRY
#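 Test system: U2OS cells stably expressing human melanocortin 4 receptor (MC4R); also added: Melanotan II challenge; compound: 6.5 µM single dose; timing: 30-min compound preincubation, 1-h Melanotan II challenge, 1-h detection, room temperature; signal: Eu-cAMP/anti-cAMP TR-FRET, emission 671 nm; repeats: one well per compound, no replicates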
# MC4R barr agon: agonists of human melanocortin 4 receptor (MC4R) beta-arrestin; actives 0.98% (n = 360,000); U2OS MC4R beta-arrestin complementation, luminescence; percent of melanotan II response, DMSO zero; activation, % at 8.9 µM; P32245;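 active = activation above a per-plate cutoff, the mean activation of sample wells on that plate plus 3 SD, cut at about 8% in these data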
# PfG6PD inh: PfG6PD (Plasmodium falciparum) enzyme inhibition; inhibition, % at 20 µM; actives 0.78% (n = 350,000); PfGluPho enzyme, NADPH resazurin-diaphorase fluorescence; AID 504690;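 active = inhibition reaching at least a set limit at 20 µM in the primary screen, cut at about 59% in these data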
# B2AR ag: human beta-2 adrenergic receptor agonism by FAP; Am2.2-beta2AR cells, FAP receptor internalization, flow cytometry; actives 0.43% (n = 340,000); AID 504454; response, % (test concentration not listed);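 active = response above a set limit, near 3 SD of response in nonfluorescent compounds, cut at about 42% in these data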
# MC4R barr ag: human MC4R beta-arrestin agonism confirmation. shares compounds with MC4R barr agon. U2OS MC4R beta-arrestin recruitment, luminescence; scaled DMSO 0%, Melanotan II 100%. activation, % at 8.9 µM. actives 31% (n = 2,400). AID 602192;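 active = mean activation across replicates above the hit cutoff set in the earlier primary screen, cut at about 8% in these data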
# MOR DOR agonist: counter-screen for MC4R agonists: agonists of mu-delta opioid heterodimer. activation, % at 9.2 µM. shares compounds with MC4R barr agon. U2OS PathHunter beta-arrestin, beta-gal luminescence; percent of deltorphin B response, DMSO zero. AID 602194. actives 5.8% (n = 2,400);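 active = mean activation across replicates exceeds the hit threshold derived in the earlier primary screen, cut at about 18% in these data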
# Hits are given with their value; 0 = inactive; - = not tested or not shown. Most compounds without a hit are left out; they make up all but 3% or so of the library.
SMILES,ABHD5-PLIN5 inh,MC4R antag cAMP,MC4R barr agon,PfG6PD inh,B2AR ag,MC4R barr ag,MOR DOR agonist
O=C(CN1CCN(Cc2ccccc2)CC1)NNC(=O)c1ccccc1,0,0,0,0,0,-,-
COC(=O)c1c(C)[nH]c(C(=O)CSc2ccc(Cl)cc2)c1C,0,0,29,0,0,11,0
O=C(COC(=O)COc1ccc(Cl)cc1Cl)NC1CCCCCC1,0,0,0,0,0,-,-
NC(Cc1ccc(C(F)(F)F)cc1)c1csc(Nc2cc(NCc3ccco3)ncn2)n1 (configuration not stated),0,0,12,-,-,43,26
COc1ccc(C)cc1NC(=O)CCNC(=O)Cn1ccc2ccccc2c1=O,0,0,0,0,0,-,-
O=C1CC(SC(=Nc2ccccc2)Nc2ccccc2)C(=O)N1c1ccc(Cl)cc1 (configuration not stated),0,0,12,0,0,0,0
CCOC(=O)Cc1ccc(Nc2nc(NCc3cccs3)nc3ccsc23)cc1,0,0,15,-,-,0,0
COc1ccc2c(c1)c1nc3ccccc3nc1n2Cc1ccc(OC)c(OC)c1,0,0,11.3,0,0,0,0
Cc1cccc(N(C(=O)C(F)(F)F)C(C(=O)NC2CCCCC2)c2cccs2)c1 (configuration not stated),0,0,20,0,0,0,0
CCc1nc(Nc2cc(OC)ccc2OC)c2oc3ccccc3c2n1,0,0,10.2,0,0,0,0
CC(=O)c1cccc(NS(=O)(=O)c2ccc(N/C=C\C(=O)c3ccc(C)cc3)cc2)c1,0,0,30.3,0,0,0,0
O=C(COc1ccccc1)NC(=S)Nc1ccc2c3c(cccc13)CC2,0,0,14,0,0,0,0
O=C(CSc1ncn[nH]1)NN(c1ccccc1)c1ccccc1,0,0,0,0,0,-,-
CCc1c(C)[nH]c(C(=O)OCc2ccccc2)c1C,0,0,10,0,0,0,0
O=C(CSc1nc2ccc(NC(=O)CSc3nnnn3Cc3ccccc3)cc2s1)Nc1ccccc1,0,0,11.5,0,0,0,0
Cn1nc([N+](=O)[O-])nc1S(C)(=O)=O,0,0,0,0,0,-,-
CN(C)c1ccc(NC(=O)/C=C/c2c(Cl)cccc2Cl)cc1,0,0,10,0,0,0,0
CCCc1cc(-c2n[nH]c(C)c2-c2ccc(C(=O)OCC)o2)c(O)cc1O,0,0,13,0,0,0,0
COc1ccccc1-c1cc(NC=O)c2ncc(-c3cccc(C(F)(F)F)c3)n2c1,0,0,25.5,-,-,23.0,0
NS(=O)(=O)c1ccc(CCNc2nc3c(-c4cccc(F)c4)nnn3c3ccccc23)cc1,0,0,15,0,0,11,0
Cc1cc(C)n(-c2nc(NC(C)(C)C)nc(NC(C)(C)C)n2)n1,0,0,0,0,0,-,-
CCOC(=O)c1ccc(-c2ccc(/C=C(\C#N)C(=O)NCc3cccs3)o2)cc1,0,0,38.5,0,0,27.1,0
CC(=O)Nc1cc(-c2cccc(NS(C)(=O)=O)c2)cn2c(-c3ccccc3)cnc12,0,0,11.7,-,-,19.8,0
CCn1c2ccccc2c2cc(NC(=O)COc3ccccc3)ccc21,0,0,26,0,0,0,0
O=[N+]([O-])c1cc(/C=N/O)ccc1N1CCCC1,0,0,0,0,0,-,-
SMILES,ABHD5-PLIN5 inh,MC4R antag cAMP,MC4R barr agon,PfG6PD inh,B2AR ag,MC4R barr ag,MOR DOR agonist
CC(=O)Nc1cc(-c2ccc(F)cc2)cn2c(-c3ccc(F)c(Cl)c3)cnc12,0,0,19.3,-,-,17.6,0
CCSc1nc2c(c(=O)[nH]c(=O)n2C)n1CC(O)COc1ccccc1 (configuration not stated),0,0,0,0,0,-,-
O=C(Nc1ccc(N2CCCC2)cc1)c1ccc(Br)cc1,0,0,18,0,0,0,0
COc1cccc2sc(N(CCCN(C)C)C(=O)c3sc4ccccc4c3Cl)nc12,0,0,17,0,0,20,24
Cc1ccccc1OCCCCn1c(CO)nc2ccccc21,0,0,0,0,0,-,-
Cc1nn(-c2cccc(Cl)c2)c(Cl)c1/C=N/NC(=O)c1cccs1,0,0,25,0,0,0,0
Cc1ccc(S(=O)(=O)Nc2cc(C(F)(F)F)ccc2N2CCOCC2)c(C)c1,0,0,0,0,0,-,-
Cc1nn(Cc2ccccc2Cl)c(C)c1C(=O)NCCN1C(=O)S/C(=C\c2ccccc2)C1=O,0,0,20,0,0,12,0
COc1ccc(OCCSc2nnc(CCNC(=O)c3ccc(Cl)c(Cl)c3)n2C)cc1,0,0,0,0,0,-,-
OC(c1cccc(Cl)c1)c1ncc(-c2ccc(Oc3ccccc3)cc2)[nH]1 (configuration not stated),0,0,0,-,-,-,-
Cc1cccc(C(=O)Nc2ccc(C(=O)N/N=C/c3cccnc3)cc2)c1,0,0,0,0,0,-,-
COc1cc(/C=C2/C(=O)c3cccc([N+](=O)[O-])c3C2=O)c(Br)cc1O,0,0,0,0,0,-,-
Cc1ccc(S(=O)(=O)N(C)CC(=O)NNC(=O)Cc2cccc(F)c2)cc1,0,0,0,0,0,-,-
CC(C)NS(=O)(=O)c1ccc(CCC(=O)N2CCCC2)cc1,0,0,0,0,0,-,-
Cc1ccc(NC(=O)c2ccccc2OCC(=O)c2ccc(F)cc2)cc1,0,0,51,0,0,18,0
Cn1cnnc1SCC(=O)Nc1ccc2nc(SCc3cccc4ccccc34)sc2c1,0,0,9.6,0,0,0,0
Cc1ccc([N+](=O)[O-])cc1NC(=S)NC(=O)c1c(Cl)cnn1C,0,0,18,0,0,0,0
COc1ccc(-c2cc(C(=O)Nc3ccccc3SC)no2)cc1OC,0,0,39,0,0,0,0
NC(=O)C1CCN(c2nc(-c3ccc(Br)cc3)cs2)CC1,0,0,0,0,0,-,-
CCN1CCN(C(=O)NCc2ccccc2)CC1,0,0,0,0,0,-,-
COc1ccc(C(=O)N/N=C/C(Br)=C/c2ccccc2)cc1,0,0,0,0,0,-,-
